In test [1] the target is T1, Monoglyceride lipase (Homo sapiens, UniProt Q99685).
T1 sequence (Q99685 whole entry): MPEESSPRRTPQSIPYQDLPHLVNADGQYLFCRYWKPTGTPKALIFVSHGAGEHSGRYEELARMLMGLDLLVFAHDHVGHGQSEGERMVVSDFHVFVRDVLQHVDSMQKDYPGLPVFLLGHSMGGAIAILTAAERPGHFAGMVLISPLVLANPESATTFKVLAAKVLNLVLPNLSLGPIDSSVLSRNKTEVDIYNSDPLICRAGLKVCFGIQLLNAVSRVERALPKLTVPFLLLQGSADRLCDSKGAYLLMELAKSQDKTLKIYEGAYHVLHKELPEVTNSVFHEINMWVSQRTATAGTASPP
Kind of test: Inhibition of MAGL. Summed up: (§1)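 [3H]-2-oleoylglycerol then added at 10 µM final. Stopped with methanol-chloroform (1:1), centrifuged 5 min at 700 g, aqueous-phase radioactivity read by liquid scintillation, no-enzyme blank subtracted. Means of three independent experiments in duplicate.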

The target in test [2] is T1, Monoglyceride lipase. Nature of the test: Irreversible inhibition of human MAGL using p-nitrophenylpropionate as substrate. An outline of the steps:
(§2)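 MAGL (3 ng; Tris 50 mM, LDAO 0.1%, pH 8.0) added to p-nitrophenylpropionate (1.25 mM) plus inhibitor at various concentrations, both in DMSO. […] Done four times in quadruplicate.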

Test [3] concerns the target T2, Monoglyceride lipase (Homo sapiens) (UniProt Q99685).
T2 sequence (whole entry): T1 sequence (Q99685 whole entry)
Kind of test: Ratio of Kinact to Ki for human MAGL using p-nitrophenylpropionate as substrate. Summed up:
as §2

Test [4] deals with T2, Monoglyceride lipase (Homo sapiens). Nature of the test: Ratio of JZL184 IC50 to compound IC50 for human MAGL.
Test [5] has as its target T1, Monoglyceride lipase. Kind of test: Inhibition of human MAGL assessed as [3H]-2-OG hydrolysis preincubated for 30 mins before [3H]-2-OG addition measured after 10 mins by liquid scintillation counting. An outline of the steps:
as §1

Test [6] addresses T2, Monoglyceride lipase (Homo sapiens). Nature of the test: Irreversible inhibition of human MAGL assessed as [3H]-2-OG hydrolysis preincubated for 30 mins before [3H]-2-OG addition measured at 10^-8 M to 10^-9 M measured after 300 fold dilution rapid dilution assay. An outline of the steps:
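Human MAGL (800 ng in Tris 50 mM, BSA 0.15%, pH 8.0) incubated 30 min at room temperature with inhibitor at 10^-8 or 10^-9 M in the mixture (DMSO). Diluted 300-fold in buffer, 15 min incubation, then [3H]-2-OG hydrolase activity read on an aliquot holding 10 ng enzyme by the standard radiometric method. Performed two times in triplicate.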

The species entered for the next test is Homo sapiens. Nature of the test: Selectivity ratio of IC50 for human recombinant FAAH to IC50 for human MAGL. Summed up: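 Selectivity calculated as IC50 for human FAAH divided by IC50 for human MAGL. Both IC50 values from radiometric hydrolysis assays: [3H]-AEA with MBP-fused FAAH and [3H]-2-OG with pure MAGL. Each assay had 30 min inhibitor preincubation. Means of three independent experiments in duplicate.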

Test [7] addresses T3, Fatty-acid amide hydrolase 1 (Homo sapiens, UniProt O00519).
T3 sequence (O00519 whole entry): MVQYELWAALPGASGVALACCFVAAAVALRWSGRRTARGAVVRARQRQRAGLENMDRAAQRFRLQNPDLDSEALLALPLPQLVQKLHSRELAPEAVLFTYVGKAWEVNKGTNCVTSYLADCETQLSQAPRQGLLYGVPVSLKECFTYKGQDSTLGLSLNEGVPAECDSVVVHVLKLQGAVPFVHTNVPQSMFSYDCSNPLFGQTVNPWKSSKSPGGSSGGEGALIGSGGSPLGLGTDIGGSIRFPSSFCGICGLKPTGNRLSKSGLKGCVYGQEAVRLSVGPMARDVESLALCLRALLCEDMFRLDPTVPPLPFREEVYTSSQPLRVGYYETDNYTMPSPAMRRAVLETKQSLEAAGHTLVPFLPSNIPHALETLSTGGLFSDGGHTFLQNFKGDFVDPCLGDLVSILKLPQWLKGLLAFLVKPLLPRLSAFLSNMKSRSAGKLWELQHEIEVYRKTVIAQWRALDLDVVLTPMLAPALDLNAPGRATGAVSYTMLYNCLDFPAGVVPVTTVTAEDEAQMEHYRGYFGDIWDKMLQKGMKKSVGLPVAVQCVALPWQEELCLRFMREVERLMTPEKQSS
Nature of the test: Inhibition of human recombinant FAAH assessed as [3H]-AEA hydrolysis preincubated for 30 mins […] measured after 10 mins by liquid scintillation counting. An outline of the steps:
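Human FAAH fused to maltose-binding protein, preincubated 30 min at 22 °C with inhibitor at various concentrations (Tris 10 mM, EDTA 1 mM, pH 8.0, inhibitor in DMSO). [3H]-anandamide (50,000 dpm) added, 10 min at 37 °C. Stopped with cold methanol/chloroform (1:1), aqueous-phase radioactivity by scintillation, blank subtracted, percent of control fitted as dose-response. Three independent experiments in duplicate.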

In test [8] the target is Monoglyceride lipase (Homo sapiens) (UniProt Q99685). Nature of the test: Ratio of JZL184 IC50 to compound IC50 for human MAGL.
Test [9] addresses T3, Fatty-acid amide hydrolase 1. Nature of the test: Inhibition of FAAH. Summed up: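 Human FAAH fused to maltose-binding protein, preincubated 30 min at 22 °C with inhibitor (various concentrations, in DMSO) in Tris 10 mM, EDTA 1 mM, pH 8.0. [³H]-anandamide substrate added, then 10 min at 37 °C. Stopped with cold methanol/chloroform (1:1). Aqueous-phase radioactivity counted by liquid scintillation, with the no-enzyme blank subtracted. Activity taken as percent of control; IC50 from dose-response curves; three independent experiments in duplicate.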

Active and inactive are the calls of the source. The calls are words filed in the database; no cut-off is given here.

One may read the IC50 as the concentration that gives 50% inhibition.

`O=C(N1CCN(C(c2ccccc2)c2ccccc2)CC1)n1nnc2ncccc21` gave an IC50 against Monoglyceride lipase [1] of 4 nM.
Turning to `O=C(N1CCN(C(c2ccccc2)c2ccccc2)CC1)n1nnc2ccccc21`, on Monoglyceride lipase [2], the Ki turned out to be 75.7 nM. Besides, in test [3], the Ratio was found to be 208000. The Ratio IC50 in test [4] came out at 70; in the test listed under Homo sapiens, 1040; in test [8], 70. The half-inhibitory concentration (IC50) is 0.54 nM at Monoglyceride lipase [5] and 562 nM in test [7]. The inhibition result in [6] was “Active”.
On to `O=C(Oc1ccc([N+](=O)[O-])cc1)N1CCC(C(O)(c2ccc3c(c2)OCO3)c2ccc3c(c2)OCO3)CC1`, for which the 50% inhibitory concentration (IC50) in test [7] turned out to be 36300 nM; in [9], 4690 nM.

These data come from ChEMBL document CHEMBL2157873, “Development and characterization of endocannabinoid hydrolases FAAH and MAGL inhibitors bearing a benzotriazol-1-yl carboxamide scaffold” (Bioorg Med Chem, 2012).
